Test results reported in ChEMBL document CHEMBL1122807, “2-Substituted thiazolidine-4(R)-carboxylic acids as prodrugs of L-cysteine. Protection of mice against acetaminophen hepatotoxicity” (1984).

Key:
Mus musculus [1] = experiment: Compound was evaluated for its protective activity against acetaminophen (750 mg ([…]) /kg) toxicity, given intraperitoneally in mice and the survival of the mice was determined at 48 h; 23/26; format: functional
Procedure, shortened: (§1)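 Swiss-Webster mice were fasted overnight (16 h) before use. Test compound, made up as a 15 mg/mL solution in sterile 0.1 N NaHCO3 (pH 6.5–7.5) and used within 1 h of preparation, was given at 2.45 mmol/kg ip 0.5 h after acetaminophen ip. Survivors were counted at 48 h. Counts are cumulative over at least three replicate experiments run at different times.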

Mus musculus [2] = experiment: Compound was evaluated for its protective activity against acetaminophen (750 mg ([…]) /kg) toxicity, given intraperitoneally in mice and the number of animals with liver necrosis was determined after 2 hr; format: functional
Procedure, shortened: (§2)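 Overnight-fasted (16 h) Swiss-Webster mice received acetaminophen 750 mg/kg ip, then test agent 2.45 mmol/kg ip 0.5 h later. Agents were made at 15 mg/mL in sterile 0.1 N NaHCO3 (one in sterile water), pH 6.5–7.5, and used within 1 h. Liver sections from the first 18 animals per agent were coded and graded 0 to 4+ blind. Results pooled from ≥3 replicate experiments.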

Mus musculus [3] = experiment: Compound was evaluated for its protective activity against acetaminophen (750 mg ([…]) /kg) toxicity, given intraperitoneally in mice and the number of animals with liver necrosis was determined after 3h; format: functional; procedure, shortened: as §2
Mus musculus [4] = experiment: Compound was evaluated for its protective activity against acetaminophen (750 mg ([…]) /kg) toxicity, given intraperitoneally in mice and the number of animals with liver necrosis was determined after 0h; format: functional
Mus musculus [5] = experiment: Compound was evaluated for its protective activity against acetaminophen (750 mg ([…]) /kg) toxicity, given intraperitoneally in mice and the number of animals with liver necrosis was determined
Mus musculus [6] = experiment: Compound was evaluated for its protective activity against acetaminophen (750 mg ([…]) /kg) toxicity, given intraperitoneally in mice and the survival of the mice was determined at 48 h; 24/24; format: functional; procedure, shortened: as §1
Mus musculus [7] = experiment: Compound was evaluated for its protective activity against acetaminophen (750 mg ([…]) /kg) toxicity, given intraperitoneally in mice and the number of animals with liver necrosis was determined after 1 hr; format: functional
Mus musculus [8] = experiment: Compound was evaluated for its protective activity against acetaminophen (750 mg ([…]) /kg) toxicity, given intraperitoneally in mice and the survival of the mice was determined at 48 h; 30/30; format: functional; procedure, shortened: as §1
Mus musculus [9] = experiment: Compound was evaluated for its protective activity against acetaminophen (750 mg ([…]) /kg) toxicity, given intraperitoneally in mice and the survival of the mice was determined at 48 h; 13/24; format: functional; procedure, shortened: as §1
Mus musculus [10] = species on record: Mus musculus; experiment: Compound was evaluated for the excretion of 14CO2 (carbon dioxide) in expired air of mice and the activity was determined as percent of dose excreted as 14CO2 at following time intervals - 8-12h; format: functional
Procedure, shortened: (§3)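 Mice were dosed with thiazolidine carrying 14C at ring C-2 and the methyl carbon. Expired 14CO2 was trapped, and the trap was changed at 4, 8, 12, 16 and 24 h. Aliquots were counted by liquid scintillation against an aqueous Na2 14CO3 standard and expressed as percent of dose. The experiment was repeated in a second mouse (24 g, 2.57 mmol/kg).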

Mus musculus [11] = species on record: Mus musculus; experiment: Compound was evaluated for the excretion of 14CO2 (carbon dioxide) in expired air of mice and the activity was determined as percent of dose excreted as 14CO2 at following time intervals - 0-4 hr; format: functional; procedure, shortened: as §3
Mus musculus [12] = species on record: Mus musculus; experiment: Compound was evaluated for the excretion of 14CO2 (carbon dioxide) in expired air of mice and the activity was determined as percent of dose excreted as 14CO2 at following time intervals - 12-16 h; format: functional; procedure, shortened: as §3
Mus musculus [13] = species on record: Mus musculus; experiment: Compound was evaluated for the excretion of 14CO2 (carbon dioxide) in expired air of mice and the activity was determined as percent of dose excreted as 14CO2 at following time intervals - 4-8h; format: functional; procedure, shortened: as §3
Mus musculus [14] = species on record: Mus musculus; experiment: Compound was evaluated for the excretion of 14CO2 (carbon dioxide) in expired air of mice and the activity was determined as percent of dose excreted as 14CO2 at following time intervals - 16-24h; format: functional; procedure, shortened: as §3
Mus musculus [15] = experiment: Compound was evaluated for its protective activity against acetaminophen (750 mg ([…]) /kg) toxicity, given intraperitoneally in mice and the survival of the mice was determined at 48 h; 28/30; format: functional
Mus musculus [16] = experiment: Compound was evaluated for its protective activity against acetaminophen (750 mg ([…]) /kg), given intraperitoneally) in mice and the number of animals with liver necrosis was determined after 3h; format: functional; procedure, shortened: as §2
Mus musculus [17] = experiment: Compound was evaluated for its protective activity against acetaminophen (750 mg ([…]) /kg) toxicity, given intraperitoneally in mice and the survival of the mice was determined at 48 h; 0/18; format: functional; procedure, shortened: as §1
Mus musculus [18] = experiment: Compound was evaluated for its protective activity against acetaminophen (750 mg ([…]) /kg) toxicity, given intraperitoneally in mice and the survival of the mice was determined at 48 h; 17/17; format: functional
Mus musculus [19] = experiment: Compound was evaluated for its protective activity against acetaminophen (750 mg ([…]) /kg) toxicity, given intraperitoneally in mice and the survival of the mice was determined at 48 h; 19/24; format: functional; procedure, shortened: as §1

Structure (SMILES) | No. of animals with liver necrosis (Mus musculus [2]) | No. of animals with liver necrosis (Mus musculus [3]) | No. of animals with liver necrosis (Mus musculus [4]) | No. of animals with liver necrosis (Mus musculus [5]) | No. of animals with liver necrosis (Mus musculus [7]) | also measured
O=C(O)[C@@H]1CSC(c2ccccc2)N1 (some centres undefined) | 3 | 6 | 7 | 2 |  | Survival (Mus musculus [1]): 23
CCCCCC1N[C@H](C(=O)O)CS1 (some centres undefined) |  |  | 16 |  | 2 | Survival (Mus musculus [6]): 24
CCCC1N[C@H](C(=O)O)CS1 (some centres undefined) | 1 |  | 9 | 2 | 6 | Survival (Mus musculus [8]): 30
O=C(O)[C@@H]1CSC(c2ccncc2)N1 (some centres undefined) | 1 | 5 | 2 | 6 | 4 | Survival (Mus musculus [9]): 13
CC1N[C@H](C(=O)O)CS1 (some centres undefined) |  |  | 17 | 1 |  | Of dose excreted (Mus musculus [10]): 4.3%; Of dose excreted (Mus musculus [11]): 61.9%; Of dose excreted (Mus musculus [12]): 2.9%; Of dose excreted (Mus musculus [13]): 7%; Of dose excreted (Mus musculus [14]): 3.7%; Survival (Mus musculus [15]): 28
CC1N[C@@H](C(=O)O)CS1 (some centres undefined) |  |  |  | 17 |  | No. of animals with liver necrosis (Mus musculus [16]): 1; Survival (Mus musculus [17]): 0
CC(=O)N[C@@H](CS)C(=O)O [ACETYLCYSTEINE] |  |  | 15 |  | 2 | Survival (Mus musculus [18]): 17
CCC1N[C@H](C(=O)O)CS1 (some centres undefined) | 3 | 3 | 3 | 6 | 3 | Survival (Mus musculus [19]): 19
